Data on 20 compounds can be found in ChEMBL document CHEMBL4011622, “The Structure-Activity Relationship of a Tetrahydroisoquinoline Class of N-Methyl-d-Aspartate Receptor Modulators that Potentiates GluN2B-Containing N-Methyl-d-Aspartate Receptors” (J Med Chem, 2017).

Assay [1] addresses Glutamate NMDA receptor; Grin1/Grin2b (Rattus norvegicus, UniProt P35439+Q00960). The assay can be described thus: Positive allosteric modulation of recombinant rat GluN1/GluN2B receptor expressed in xenopus laevis oocyte assessed as potentiation of glutamate and glycine-induced current response at holding potential -40mV by two electrode voltage clamp method. The procedure, abridged:
(§1)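 Two-electrode voltage clamp at -40 mV, 23°C, pH 7.4 Ba²⁺ recording solution, on Xenopus oocytes expressing rat NMDA receptors. Currents were evoked by 100 µM glutamate plus 30 µM glycine, with compound co-applied (DMSO 0.05–0.5% final). Each compound used at least 4 oocytes from at least 2 frogs.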

In assay [2] the target is Ionotropic glutamate receptor NMDA 1/2D (Rattus norvegicus) (UniProt P35439+Q62645). The assay can be described thus: Positive allosteric modulation of recombinant rat GluN1/GluN2D receptor expressed in xenopus laevis oocyte assessed as potentiation of glutamate and glycine-induced current response at 30 uM at holding potential -40mV by two electrode voltage clamp method relative to control. Put shortly: as §1

Assay [3] has as its target Glutamate NMDA receptor; Grin1/Grin2c (Rattus norvegicus, UniProt P35439+Q00961). The assay can be described thus: Positive allosteric modulation of recombinant rat GluN1/GluN2C receptor expressed in xenopus laevis oocyte assessed as potentiation of glutamate and glycine-induced current response at holding potential -40mV by two electrode voltage clamp method. The procedure, abridged:
as §1
(Two-electrode voltage clamp is typically applied to oocytes expressing channels or transporters.)

The target in assay [4] is T1, Glutamate NMDA receptor; Grin1/Grin2b (Rattus norvegicus) (UniProt P35439+Q00960). The assay can be described thus: Positive allosteric modulation of recombinant rat GluN1/GluN2B receptor expressed in xenopus laevis oocyte assessed as potentiation of glutamate and glycine-induced current response at 30 uM at holding potential -40mV by two electrode voltage clamp method relative to control. The procedure, abridged:
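Two-electrode voltage clamp at -40 mV, 23°C, pH 7.4 Ba²⁺ recording solution, on Xenopus oocytes expressing rat NMDA receptors. Currents were evoked by 100 µM glutamate plus 30 µM glycine, with compound co-applied (DMSO 0.05–0.5% final). […] Each compound used at least 4 oocytes from at least 2 frogs.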

Assay [5] concerns the target Glutamate NMDA receptor; Grin1/Grin2c (Rattus norvegicus) (UniProt P35439+Q00961). Briefly: Positive allosteric modulation of recombinant rat GluN1/GluN2C receptor expressed in xenopus laevis oocyte assessed as potentiation of glutamate and glycine-induced current response at 30 uM at holding potential -40mV by two electrode voltage clamp method relative to control. Put shortly: as §1

The target of assay [6] is Ionotropic glutamate receptor NMDA 1/2D (Rattus norvegicus, UniProt P35439+Q62645). Briefly: Positive allosteric modulation of recombinant rat GluN1/GluN2D receptor expressed in xenopus laevis oocyte assessed as potentiation of glutamate and glycine-induced current response at holding potential -40mV by two electrode voltage clamp method. Put shortly: as §1
In assay [7] the target is T1, Glutamate NMDA receptor; Grin1/Grin2b (Rattus norvegicus). The assay can be described thus: Positive allosteric modulation of recombinant rat GluN1/GluN2B receptor expressed in xenopus laevis oocyte assessed as compound concentration required to show two fold increase in glutamate and glycine-induced current response at holding potential -40mV by two electrode voltage clamp method.

In the case of `CCOc1ccc(OCC2c3ccc(OC4CCCC4)cc3CCN2C(=O)c2cccc(F)c2)cc1` (centres undefined), the results for the EC50 in assay [1], in assay [3] and in assay [6] were 4400 nM, 4500 nM and 4900 nM, respectively. Moreover, the Activity amounted to 161% in assay [2], 202% in assay [4] and 169% in assay [5]. The Emax in assay [2] amounted to 163%; in assay [4], 210%; in assay [5] it was 173%.
Take `CCC(CC)Oc1ccc2c(c1)CCN(C(=O)c1cccc(Cl)c1)C2COc1ccc(OC)cc1` (centres undefined): the values for the EC50 in assay [1], in assay [3] and in assay [6] were 1800 nM, 1600 nM and 1700 nM, respectively. Moreover, the Activity in assay [2] turned out to be 381%; in assay [4], 331%; in assay [5] it was 286%. The Emax in assay [2] is 390%; in assay [4] it was 344%; in assay [5] it was 294%.
Consider `CCOc1ccc(OCC2c3ccc(OCC(C)C)cc3CCN2C(=O)c2cccc(F)c2)cc1` (centres undefined), for which the EC50 in assay [1] worked out at 2500 nM; in assay [3], 3100 nM; in assay [6] it was 3400 nM. Moreover, the figures for the Activity in assay [2], in assay [4] and in assay [5] were 351%, 332% and 309%, respectively. In addition, the maximal response (Emax) in assay [2] came to 364%; in assay [4], 342%; in assay [5] it was 325%.
Turning to `COc1ccc(OCC2c3ccc(OC(C)C)cc3CCN2C(=O)c2cccc(I)c2)cc1` (centres undefined), the EC50 amounted to 1700 nM in assay [1], 690 nM in assay [3] and 1600 nM in assay [6]. The Activity in assay [2] stood at 408%; in assay [4] it was 159%; in assay [5], 215%. The Emax in assay [2] was 414%; in assay [4], 172%; in assay [5], 310%.
On to `COc1ccc(OCC2c3ccc(OC(C)C)cc3CCN2C(=O)c2cccc([N+](=O)[O-])c2)cc1` (centres undefined), for which the results for the EC50 in assay [1], in assay [3] and in assay [6] were 5300 nM, 2800 nM and 3400 nM, respectively. Moreover, the Activity is 335% in assay [2], 198% in assay [4] and 337% in assay [5]. In addition, the Emax in assay [2] is 351%; in assay [4] it was 203%; in assay [5], 358%.
In the case of `CCOc1ccc(OCC2c3ccc(OC(C)C)cc3CCN2C(=S)c2cccc(Br)c2)cc1` (centres undefined), the values for the EC50 in assay [1], in assay [3] and in assay [6] were 340 nM, 940 nM and 280 nM, respectively. For the same compound, the figures for the Emax in assay [2], in assay [4] and in assay [5] were 135%, 174% and 166%, respectively.
On to `CCOc1ccc(OCC2c3ccc(OCC(C)C)cc3CCN2C(=O)c2cccc(Cl)c2)cc1` (centres undefined), for which the EC50 in assay [1] is 1000 nM; in assay [3], 1000 nM; in assay [6], 1500 nM. For the same compound, the Activity in assay [2] is 342%; in assay [4] it was 294%; in assay [5] it was 238%. For the same compound, the Emax in assay [2] worked out at 351%; in assay [4] it was 293%; in assay [5] it was 242%.
Take `CCOc1ccc(OCC2c3ccc(OC(C)C)cc3CCN2C(=O)c2ccc(F)c(F)c2)cc1` (centres undefined): the values for the EC50 in assay [1], in assay [3] and in assay [6] were 3700 nM, 1800 nM and 2900 nM, respectively. Further, the results for the Activity in assay [2], in assay [4] and in assay [5] were 133%, 172% and 145%, respectively. Besides, the Emax is 137% in assay [2], 173% in assay [4] and 150% in assay [5].
For the compound `CCOc1ccc2c(c1)CCN(C(=O)c1cccc(Cl)c1)C2COc1ccc(OC)cc1` (centres undefined), the EC50 came out at 7800 nM in assay [1], 2400 nM in assay [3] and 3000 nM in assay [6]. The Activity in assay [2] was 329%; in assay [4] it was 158%; in assay [5] it was 285%. Further, the Emax in assay [2] came out at 344%; in assay [4], 167%; in assay [5], 294%.
With `CC(C)Oc1ccc(OCC2c3ccc(OC(C)C)cc3CCN2C(=S)c2cccc(Cl)c2)cc1` (centres undefined), the EC50 in assay [1] is 550 nM; in assay [3] it was 480 nM; in assay [6], 410 nM. Moreover, the figures for the Emax in assay [2], in assay [4] and in assay [5] were 152%, 209% and 141%, respectively. Further, the CD in assay [7] stood at 4 µM.
`COc1ccc(OCC2c3ccc(NC(C)C)cc3CCN2C(=O)c2cccc(Cl)c2)cc1` (centres undefined): the values for the EC50 in assay [1], in assay [3] and in assay [6] were 9300 nM, 4700 nM and 5100 nM, respectively. In addition, the values for the Activity in assay [2], in assay [4] and in assay [5] were 333%, 138% and 239%, respectively. The Emax was 363% in assay [2], 141% in assay [4] and 261% in assay [5].
As to `COc1ccc(OCC2c3ccc(N(C)C(C)C)cc3CCN2C(=O)c2cccc(Cl)c2)cc1` (centres undefined), the EC50 in assay [1] was found to be 5900 nM; in assay [3], 2000 nM; in assay [6], 4000 nM. The Activity in assay [2] was 500%; in assay [4], 228%; in assay [5], 404%. Besides, the Emax in assay [2] came to 549%; in assay [4], 235%; in assay [5] it was 424%.
As for `CC(C)Oc1ccc(OCC2c3ccc(OC(C)C)cc3CCN2C(=S)c2cccc(C(F)(F)F)c2)cc1` (centres undefined), the results for the EC50 in assay [1], in assay [3] and in assay [6] were 270 nM, 340 nM and 330 nM, respectively. Also, the Emax in assay [2] stood at 133%; in assay [4], 191%; in assay [5], 162%.
Consider `COc1ccc(OCC2c3ccc(OC4CCCCC4)cc3CCN2C(=O)c2cccc(Cl)c2)cc1` (centres undefined), for which the EC50 in assay [1] stood at 2700 nM; in assay [3], 1200 nM; in assay [6], 1900 nM. Also, the Activity in assay [2] is 309%; in assay [4] it was 259%; in assay [5] it was 222%. Further, the results for the Emax in assay [2], in assay [4] and in assay [5] were 317%, 265% and 225%, respectively.
`CC(C)Oc1ccc2c(c1)CCN(C(=O)c1cccc(Cl)c1)C2COc1ccc(OC(F)(F)F)cc1` (centres undefined): the EC50 in assay [1] came out at 1400 nM; in assay [3], 1500 nM; in assay [6] it was 1700 nM. Besides, the figures for the Activity in assay [2], in assay [4] and in assay [5] were 150%, 130% and 189%, respectively. The figures for the Emax in assay [2], in assay [4] and in assay [5] were 152%, 130% and 192%, respectively.
For the compound `CC(C)Oc1ccc2c(c1)CCN(C(=O)c1cccc(F)c1)C2COc1ccc(OC(F)(F)F)cc1` (centres undefined), the results for the EC50 in assay [1], in assay [3] and in assay [6] were 3200 nM, 2500 nM and 4100 nM, respectively. Also, the Activity is 136% in assay [2], 124% in assay [4] and 154% in assay [5]. Besides, the Emax was 137% in assay [2], 123% in assay [4] and 157% in assay [5].
Take `CCOc1ccc(OCC2c3ccc(OC(C)C)cc3CCN2C(=S)c2cccc(C(F)(F)F)c2)cc1` (centres undefined): the EC50 turned out to be 720 nM in assay [1], 350 nM in assay [3] and 450 nM in assay [6]. Besides, the Emax worked out at 128% in assay [2], 190% in assay [4] and 141% in assay [5].
Consider `COc1ccc(OCC2c3ccc(N4CCOCC4)cc3CCN2C(=O)c2cccc(Cl)c2)cc1` (centres undefined), for which the figures for the EC50 in assay [1], in assay [3] and in assay [6] were 9300 nM, 4700 nM and 22000 nM, respectively. The Activity is 231% in assay [2], 146% in assay [4] and 273% in assay [5]. The Emax was 413% in assay [2], 188% in assay [4] and 342% in assay [5].
On to `COc1ccc(OCC2c3ccc(OC(C)C)cc3CCN2C(=O)c2ccc(Cl)cc2)cc1` (centres undefined), for which the values for the EC50 in assay [1], in assay [3] and in assay [6] were 12000 nM, 9500 nM and 11000 nM, respectively. The values for the Activity in assay [2], in assay [4] and in assay [5] were 244%, 163% and 251%, respectively. Also, the Emax was 288% in assay [2], 182% in assay [4] and 290% in assay [5].
Turning to `COc1ccc(OCC2c3ccc(N4CCCCC4)cc3CCN2C(=O)c2cccc(Cl)c2)cc1` (centres undefined), the EC50 was determined as 4900 nM in assay [1], 2300 nM in assay [3] and 4000 nM in assay [6]. Also, the Activity amounted to 418% in assay [2], 213% in assay [4] and 289% in assay [5]. For the same compound, the Emax in assay [2] amounted to 464%; in assay [4], 221%; in assay [5], 313%.

The EC50 is the concentration needed to bring the measured effect to its halfway point. In general, Emax refers to the size of the effect at its maximum, as opposed to the concentration needed.
